In the library only some 1.2% were active in any assay of this set; here they are far more common.
CAL PDZ FP-1: inhibitors of human CAL PDZ peptide binding. purified CAL PDZ, TMR-peptide fluorescence polarization, 1 h. Q9HD26. actives 0.02% (n = 330,000). inhibition, % at 20 µM;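 active = highest replicate inhibition of at least 40%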;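 also: plate controls were DMSO neutral control wells for no effect and unlabeled competitor peptide control wells for full effect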
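Material: tagged CAL PDZ domain; buffer or medium: 25 mM sodium phosphate pH 7.4, 150 mM NaCl, TCEP, IgG, Thesit; compound dosing: single point, 20 µM; schedule: 1 h incubation at room temperature before polarization reading; measured by: FP readout, S and P plane fluorescence; read-out basis: percent inhibition from loss of millipolarization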
CaV13 FRET inh: Primary screen for inhibitors of IQ motif and Ca2+-dependent inactivation inhibitor domain binding in CACNA1D, Förster resonance energy transfer in living cells, …; inhibition, % at 12.3 µM; AID 743397; actives 0.098% (n = 340,000); HEK cells, CFP/YFP FRET ICDI-IQ, plate reader, 10 min; percent FRET-ratio fall versus neutral wells;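 active = mean replicate inhibition of at least 30% and at least 1% of replicates passing that level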;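 also: 0% = median of the neutral control wells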
CAL PDZ FP-2: inhibitors of human CAL PDZ peptide binding | actives 0.92% (n = 300,000) | AID 602252 | inhibition, % at 24.9 µM | purified CAL PDZ, TMR-peptide fluorescence polarization, 1 h | Q9HD26;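 active = mean inhibition of at least 30% with at least half of replicates also reaching 30%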;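 also: 0% = DMSO neutral control and 100% = excess unlabeled competitor peptide PRC23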
ARNT TACC3 PPI: disrupts binding between human ARNT and TACC3 | AlphaScreen His-ARNT PAS-B/GST-TACC3 binding, luminescence; TACC3 fragment carries E629A point mutation | inhibition, % at 9.99 µM | actives 0.66% (n = 390,000);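 active = mean inhibition of replicates at least 50% and at least half of replicates each reaching 50%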;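 also: 0% = complete ARNT plus TACC3 wells and 100% = ARNT alone without TACC3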
* hit, by the source's call; nt = no result shown; + = active, no number.

SMILES	CAL PDZ FP-1	CaV13 FRET inh	CAL PDZ FP-2	ARNT TACC3 PPI
COCCCNC(=S)N(CCCN(C)C)Cc1cc2cc3c(cc2[nH]c1=O)OCCO3	1	-6	-1	2
O=C(N[C@@H]1CC[C@@H](CCn2cc(C3(O)CCCC3)nn2)O[C@@H]1CO)C1CCOCC1	nt	nt	nt	16
COc1cccc(C(=O)Nc2ccc3nc4n(c(=O)c3c2)CCCC4)c1	-2	-19	63*	6
CN=c1scc(-c2cccs2)n1/N=C/c1ccc(O)c(O)c1O	-2	-1	1	60*
Cc1cccc(-c2nnc(SCC(=O)NC3CCCC3)o2)c1	-1	-5	86*	nt
O=C(O)C1=C[C@@H](C2CCCC2)C[C@@H](OCCCCO)O1	nt	nt	nt	61*
CCCC(O)(CCN1CCOCC1)c1ccc(Cl)cc1 (stereo not drawn)	19	-3	41*	-15
COc1cc2c(cc1OC)-c1cc(Nc3ccc(N(C)C)cc3)nc(=O)n1CC2	2	-8	nt	45*
Cn1cc(C(=O)C(=O)N2CCCc3ccccc32)c2ccccc21	-4	-2	34*	-3
C[C@@H]1CCCCO[C@H](CN(C)Cc2ccc(Cl)c(Cl)c2)[C@@H](C)CN([C@H](C)CO)C(=O)c2cc(NC(=O)Nc3cccc4ccccc34)ccc2O1	nt	nt	nt	-5
Cc1nnc(N/N=C/C(C)c2ccccc2)[nH]c1=O (stereo not drawn)	-1	-4	0	63*
O=C(O)C[C@H]1C[C@@H]2c3cc(NC(=O)Nc4ccccc4)ccc3O[C@@H]2[C@@H](CO)O1	nt	nt	nt	-6
C(=N\Nc1ccc2nncn2n1)/c1ccccn1	-1	-16	nt	51*
CCCN1[C@@H]2Cn3c(ccc(C4=CCCC4)c3=O)[C@H]1[C@@H](C(=O)NCCOC)[C@@H]2CO	nt	nt	nt	-16
Cc1cccc(NC(=O)c2sccc2-n2cccc2)c1C	nt	nt	32*	-1
CCC(C)c1ccc(N(CC(=O)NC(C)(C)C)C(=O)CNC(=O)c2cccs2)cc1 (stereo not drawn)	-1	-4	32*	-3
CC(C)CNC(=O)c1cccc(NC(=O)c2ccccc2-c2ccccc2C(=O)O)c1	nt	-6	89*	-2
Cc1n[nH]c(C)c1CCN(C)Cc1cn(C)nc1-c1ccc2c(c1)OCCO2	0	1	102*	4
COc1ccc(-c2nnc(NC(=O)c3ccc(S(=O)(=O)N(C)CC4CCCO4)cc3)o2)c(OC)c1 (stereo not drawn)	-5	nt	0	45*
CCOC(=O)[C@H]1[C@H]2COc3ccc(C)cc3[C@@H]2N2C(=O)c3ccc(Cl)cc3NC(=O)[C@@]12C	-1	-2	1	-2
O=C(Cn1nc(Cc2cccnc2)c2ccccc2c1=O)Nc1ccccc1F	1	-6	-3	-9
C[C@@H]1CCCCO[C@H](CN(C)C(=O)C2CCCCC2)[C@@H](C)CN([C@@H](C)CO)C(=O)c2cc(NS(C)(=O)=O)ccc2O1	nt	nt	nt	-4
Cc1c2cc[n+](CCN3CCCCC3)cc2c(C)c2c1[nH]c1ccc(O)cc12	11	nt	-4	49*
CC(C)NC(=O)N[C@H]1CC[C@@H](CCNS(=O)(=O)c2ccc(F)cc2)O[C@@H]1CO	nt	nt	nt	4
O=C1OC(CCl)CN1Cc1c(Cl)cccc1Cl (stereo not drawn)	-1	-5	2	1
SMILES	CAL PDZ FP-1	CaV13 FRET inh	CAL PDZ FP-2	ARNT TACC3 PPI
COCCn1c(=NC(=O)CSC(C)=O)sc2cc(OC)ccc21	-2	-3	nt	-5
O=C(Cc1ccccc1)NNC1=NS(=O)(=O)c2ccccc21	0	-5	2	-29
COCc1cc(C)nc(OCC(=O)N/N=C/c2ccc(O)cc2O)c1C#N	-1	3	-3	73*
CCc1nnc(NC(=O)c2ccc(-c3ccccc3F)o2)s1	-3	136*	15	2
O=C(CSc1nnc(-c2cccnc2)o1)Nc1ccc(F)cc1	nt	-15	nt	nt
Cc1cc(C)c(S(=O)(=O)/N=C2\C=C(Nc3ccc(C(=O)O)cc3)C(=O)c3ccccc32)c(C)c1	1	-16	15	nt
Cc1ccc(NC(=S)NC(=O)C2CC2)cc1Cl	-4	-11	52*	1
CCOC(=O)c1c(OCC)[nH]c2c1cc(O)c1ccccc12	2	-5	-2	33*
O=S(=O)(c1ccc(Br)cc1)c1nc(-c2ccco2)oc1NCCCn1ccnc1	-2	-2	-9	64*
CN(C(=O)c1cccc(C(F)(F)F)c1)C1CCCc2ccccc21 (stereo not drawn)	-1	-2	52*	nt
Cc1nc(CN(C)C(=O)C2CCC(=O)N(CCc3cccc(F)c3)C2)cs1 (stereo not drawn)	1	-4	57*	-1
O=C(Nc1ccc2c(c1)OCO2)C1CC(c2cccc(Br)c2)=NO1 (stereo not drawn)	nt	0	42*	-5
O=C1CSC(=S)N1N=Cc1ccccc1O	0	-6	-6	65*
Cc1cc(NC2=CC(=O)C(=O)c3ccccc32)no1	1	-6	1	37*
CC(NC(=O)COC(=O)/C=C/c1ccc([N+](=O)[O-])cc1)c1ccccc1 (stereo not drawn)	-2	-3	-5	-5
CC(=O)c1ccc(N2CCN(S(=O)(=O)c3ccc4c(c3)CC(C)N4C(C)=O)CC2)cc1 (stereo not drawn)	-2	-7	-1	0
CCCCCC(=O)NNC(=S)NC(C)=O	2	-3	-5	71*
CCC(=O)N1[C@@H](CO)[C@H](c2ccc(-c3ccccc3)cc2)[C@@H]1CNC(=O)COC	nt	nt	nt	-2
C[C@@H]1CCCCO[C@H](CN(C)CC2CC2)[C@H](C)CN([C@@H](C)CO)C(=O)c2cc(NC(=O)c3ccncc3)ccc2O1	nt	nt	nt	2
CC(C)Nc1nc(NC(C)C)nc(N(C)N)n1	-2	nt	-2	59*
CCOC(=O)c1cnn(-c2ccccc2)c1NC(=O)CN1CCCCC1	1	-5	34*	-7
O=C(N/N=C/c1ccccc1)c1cc[n+]([O-])cc1	-1	-3	nt	5
CCN1CCN(C(c2cccnc2)c2c(NC(=O)c3ccco3)sc(C)c2C)CC1 (stereo not drawn)	0	-2	46*	6
O=C(C1CCOCC1)N1[C@H](CO)[C@H]2c3ccccc3NC[C@H]21	nt	nt	nt	5
CC(Oc1ccc(Cl)cc1C(N)=O)C(=O)N1CCc2ccccc21 (stereo not drawn)	1	-9	73*	-5
CCC(=O)N(C)C[C@H]1Oc2ncc(-c3ccccc3OC)cc2C(=O)N([C@@H](C)CO)C[C@H]1C	nt	nt	nt	-4
O=C(N/N=C/c1ccccn1)C1CC1	-1	-3	4	-12

Screening data from PubChem.
